Results from different studies.
Each line is one published result; the experiments were not run side by side.
JAK1 JH2: Tyrosine-protein kinase JAK1, JH2 (JAK1, Homo sapiens, UniProt P23458)
JAK1 JH1: Tyrosine-protein kinase JAK1, JH1 (JAK1, Homo sapiens, UniProt P23458)
JAK1: Tyrosine-protein kinase JAK1 (JAK1, Homo sapiens, UniProt P23458)

O=C(Nc1c[nH]nc1C(=O)NC1CCNCC1)c1cc(F)cc(F)c1  remaining binding (JAK1 JH2; binding, competition with immobilised ligand; 1 µM): 82%
CC1=C(C#N)C(c2ccc3c(c2)c(NC(=O)c2ccccc2C)nn3C)C(C#N)=C(C)N1  remaining binding (JAK1 JH1; cell-free assay, competition with immobilised ligand; 1 µM): 100%
O=C(c1ccc(Nc2nccc(-c3cc4ccccc4s3)n2)cc1)N1CCC(N2CCCC2)CC1  remaining binding (JAK1 JH2; binding, competition with immobilised ligand; 1 µM): 3.6%
C[C@@H]1CN(c2cc(-c3n[nH]c4ccc(OC5(C)CC5)cc34)ncn2)C[C@H](C)O1  remaining binding (JAK1 JH2; cell-free assay, competition with immobilised ligand; 0.1 µM): 79%
c1cncc(-c2cccc(Nc3nccc(NC4CCCCC4)n3)c2)c1  remaining binding (JAK1 JH1; binding, competition with immobilised ligand; 10 µM): 14%
CCS(=O)(=O)c1cc2cc(C[C@](O)(CC(C)(C)c3ccc(F)cc3C(N)=O)C(F)(F)F)[nH]c2cn1  remaining binding (JAK1 JH2; cell-free assay, competition with immobilised ligand; 1 µM): 95%
CN(C)c1nccc(-c2cnc3ncccn23)n1  remaining binding (JAK1; binding; 1 µM): 67%
O=C(NCCCN1CCOCC1)c1ccc(Nc2ncc(Cl)c(-c3ccc(Cl)s3)n2)cc1  remaining binding (JAK1 JH2; binding, competition with immobilised ligand; 1 µM): 46%
CN(C)c1ncc(F)c(-c2cnn3ncccc23)n1  remaining binding (JAK1; binding; 1 µM): 89%
COc1cnc(Nc2cccc(S(N)(=O)=O)c2)nc1N1CCN(c2ccccc2)CC1  remaining binding (JAK1 JH2; binding, competition with immobilised ligand; 1 µM): 28%
CCC(=O)N[C@H]1CC[C@@H](C(=O)N(C)c2ccc(-c3nc4ccccc4o3)cc2)C1  remaining binding (JAK1 JH2; cell-free assay, competition with immobilised ligand; 1 µM): 77%
O=C(c1ccc(Nc2ncc(Cl)c(-c3ccc(Cl)s3)n2)cc1)N1CCC(N2CCCC2)CC1  remaining binding (JAK1 JH1; binding, competition with immobilised ligand; 1 µM): 8.6%
CN(C)CC#Cc1ccc(OCCCc2sc(N3CCc4cccc(C(=O)Nc5nc6ccccc6s5)c4C3)nc2C(=O)O)c(F)c1  remaining binding (JAK1 JH2; cell-free assay, competition with immobilised ligand; 1 µM): 100%
CC1CCCN1c1nccc(-c2cnn3ncccc23)n1 (centres unmarked)  remaining binding (JAK1 JH1; cell-free assay, competition with immobilised ligand; 1 µM): 100%
CCN1CCN(Cc2ccc(C(=O)Nc3ccc(C)c(Oc4ccc5c(c4)CC(=O)N5)c3)cc2C(F)(F)F)CC1  remaining binding (JAK1 JH2; binding, competition with immobilised ligand; 1 µM): 100%
CNC(=O)[C@@H]1CC[C@@H](n2c(-c3ccc4cnccc4c3)nc3ccc(C(=O)NCc4cccc(C(N)=O)c4)cc32)C1  remaining binding (JAK1 JH1; binding, competition with immobilised ligand; 1 µM): 88%
O=C(c1ccc(Nc2ncc(Cl)c(-c3cc4ccccc4s3)n2)cc1)N1CCC(N2CCCC2)CC1  remaining binding (JAK1 JH1; binding, competition with immobilised ligand; 1 µM): 9.3%
N[C@@H]1CCN(c2nccc(-c3cnn4ncccc34)n2)C1  remaining binding (JAK1; binding; 1 µM): 100%
COc1ncc2cc3ccccc3nc2c1C#N  remaining binding (JAK1 JH2; cell-free assay, competition with immobilised ligand; 5 µM): 67%
Cc1cnn2ncc(-c3ccnc(N(C)C)n3)c2c1  remaining binding (JAK1 JH1; cell-free assay, competition with immobilised ligand; 1 µM): 98%
c1ccc(N2CCN(Cc3nc4ccccc4[nH]3)CC2)nc1  remaining binding (JAK1 JH2; binding, competition with immobilised ligand; 1 µM): 76%
CN(C)c1nccc(-c2cnn3ncccc23)n1  remaining binding (JAK1; binding; 1 µM): 53%
COc1ccc2c(c1)O[C@@H](c1ccc(OC)c(OC)c1)C[C@H]2NC(=O)C1(c2ccc3c(c2)OC(F)(F)O3)CC1  remaining binding (JAK1 JH2; cell-free assay, competition with immobilised ligand; 1 µM): 90%
C[C@@H]1CCN(c2nccc(-c3cnn4ncccc34)n2)C1  remaining binding (JAK1; binding; 1 µM): 62%
CC1=C(C#N)[C@@H](c2ccc3[nH]nc(C)c3c2)C(C#N)=C(c2ccc(Cl)cc2)N1  remaining binding (JAK1 JH1; cell-free assay, competition with immobilised ligand; 1 µM): 100%
O=C(NCCCN1CCOCC1)c1ccc(Nc2nccc(-c3cc4ccccc4s3)n2)cc1  remaining binding (JAK1 JH1; binding, competition with immobilised ligand; 1 µM): 39%
F[C@@H]1CCN(c2nccc(-c3cnn4ncccc34)n2)C1  remaining binding (JAK1 JH1; cell-free assay, competition with immobilised ligand; 1 µM): 100%
COc1cnc(Nc2cccc(S(N)(=O)=O)c2)nc1N1CCN(c2ccccc2)C(=O)C1  remaining binding (JAK1 JH1; binding, competition with immobilised ligand; 1 µM): 85%
O=C(NCC1CCOCC1)c1n[nH]cc1NC(=O)c1c(F)cccc1F  remaining binding (JAK1 JH2; binding, competition with immobilised ligand; 1 µM): 90%
Nc1ncc2c(n1)-c1c([nH]c3ccc(C#CC4CC4)cc13)CCCC2  remaining binding (JAK1 JH2; binding, competition with immobilised ligand; 1 µM): 97%
Cc1cnc(Nc2ccc(C(=O)N3CCC(N4CCCC4)CC3)cc2)nc1-c1cc2ccccc2s1  remaining binding (JAK1 JH1; binding, competition with immobilised ligand; 1 µM): 0%
CN1CCN(c2ccc(Nc3nccc(-c4cccc([N+](=O)[O-])c4)n3)cc2C(F)(F)F)CC1  remaining binding (JAK1; binding; 10 µM): 0.25%
